Entries after “also recorded” stand apart in the source; their conditions may differ. Square brackets hold non-standard residues; d marks the D form. Ends that are not written are not given here.
B1: V domain of the receptor for advanced glycation end products (RAGE) (domain or fragment)
chain: QNITARIGEPLVLKCKGAPKKPPQRLEWKLNTGRTEAWKVLSPQGGGPWDSVARVLPNGSLFLPAVGIQDEGIFRCQAMNRNGKETKSNYRVRVYQIPGKPE

Key:
V domain of RAGE [1] = target: T1, V domain of RAGE (Homo sapiens, UniProt Q15109); experiment: NMR solution structure of MG-H1–V domain complex; type: binding
Procedure, shortened: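 Samples of 500 μM [U-13C,15N] V domain, free and with 1 mM unlabeled hydroimidazolone ligand, in pH 6.5 phosphate, 100 mM NaCl, 0.02% NaN3, 90% H2O/10% D2O. 3D 15N- and 13C-edited and 15N-edited/13C-filtered NOESY-HSQC. CYANA calculation: 986 intramolecular and five intermolecular distance restraints (intermolecular upper limits 6 Å), 150 TALOS torsion pairs, 38 H-bond restraints, one disulfide. 20 best structures kept.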

RAGE = settings: cited from earlier work
V domain of RAGE [2] = target: T1, V domain of RAGE; experiment: Fluorescence titration, native tryptophan fluorescence of wild-type V domain; type: binding; settings: pH 6.5, 25 °C
Procedure, shortened: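 Wild-type RAGE V domain: expressed in E. coli BL21(DE3) Codon+, purified on Ni-NTA, His tag removed by thrombin. 100 nM protein in 10 mM phosphate pH 6.5 with 100 mM NaCl, at 25 °C in a stirred cuvette. Test compound titrated from 5 nM to 10 μM in 11 steps. Tryptophan emission excited at 295 nm, reference titrations subtracted, dilution-corrected. Kd from single-site binding isotherm fit.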

V domain of RAGE [3] = target: T1, V domain of RAGE; experiment: ELISA-based competition with MGO-BSA for the V domain; type: binding; settings: 1 μM V domain
V domain of RAGE [4] = target: T1, V domain of RAGE; experiment: Binding of arginine to the V domain; settings: method not stated
[5] = test system: JNK phosphorylation (p-JNK) in A549 cells, effector of RAGE signaling; experiment: JNK phosphorylation in A549 cells, Western blot; type: cell-based, human; settings: 200 nM (12 μg/mL) MGO-BSA, 7 min, vs unmodified BSA
[6] = target: B1; experiment: other fluorescence titration
[7] = target: methylglyoxal-modified bovine serum albumin (bovine, UniProt P02769 25-607, methylglyoxal-modified, contains hydroimidazolones; sites and number not stated); experiment: ELISA
methylglyoxal-modified bovine serum albumin, sequence (P02769 25-607): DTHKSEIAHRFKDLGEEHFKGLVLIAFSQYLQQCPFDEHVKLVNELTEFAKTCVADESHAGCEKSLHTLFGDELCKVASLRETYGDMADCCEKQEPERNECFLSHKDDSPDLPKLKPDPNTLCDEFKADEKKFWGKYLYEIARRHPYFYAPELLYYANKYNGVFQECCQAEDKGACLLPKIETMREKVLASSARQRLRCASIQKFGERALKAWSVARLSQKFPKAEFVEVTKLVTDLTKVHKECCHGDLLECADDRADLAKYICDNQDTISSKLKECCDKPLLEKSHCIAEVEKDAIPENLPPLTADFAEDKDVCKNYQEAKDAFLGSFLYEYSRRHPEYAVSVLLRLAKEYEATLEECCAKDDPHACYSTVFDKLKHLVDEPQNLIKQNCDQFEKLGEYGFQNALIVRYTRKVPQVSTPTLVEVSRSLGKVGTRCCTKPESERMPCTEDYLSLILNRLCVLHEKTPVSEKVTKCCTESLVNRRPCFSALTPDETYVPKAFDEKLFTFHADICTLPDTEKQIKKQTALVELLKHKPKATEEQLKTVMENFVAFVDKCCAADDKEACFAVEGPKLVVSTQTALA

Molecule: CC1N=C(NCCCC(N)C(=O)O)NC1=O [(R)-epimer of MG-H1]
- stereospecific fit into the MG-H1–V domain binding site (V domain of RAGE [1]; NMR solution structure, ligand racemic mixture of (R)- and (S)-epimers): Only the (R)-epimer of MG-H1 can be fit into the MG-H1–V domain binding site

Molecule: CC(NCCCC[C@H](N)C(=O)O)C(=O)O (stereo partly drawn) [CEL, N^ε-carboxyethyl-lysine]
- binding to RAGE of free AGE adducts of lysine (RAGE): do not bind to RAGE

Molecule: N[C@@H](CCCCNCC(=O)O)C(=O)O [CML, N^ε-carboxymethyl-lysine]
- binding to RAGE of free AGE adducts of lysine (RAGE): do not bind to RAGE

Molecule: N[C@@H](CCCNC1=NC(=O)CN1)C(=O)O [G-H1, N^δ-(5-hydro-4-imidazolon-2-yl)ornithine]
- affinity for the V domain (in words) (V domain of RAGE [2]): comparable to that of the MG-Hs

Molecule: CC1NC(NCCC[C@H](N)C(=O)O)=NC1=O (stereo partly drawn) [MG-H1, N^δ-(5-hydro-5-methyl-4-imidazolon-2-yl)ornithine]
- size of MG-H1 binding site (V domain of RAGE [1]; NMR solution structure of MG-H1–V domain complex): 80 Å^2
- blocking of MGO-BSA binding to the V domain (V domain of RAGE [3]): can successfully block binding of MGO-BSA to the V domain

Molecule: CC1C(=O)N=C(N)N1CCCC(N)C(=O)O (stereo not drawn) [MG-H2, 5-(2-amino-5-hydro-5-methyl-4-imidazolon-1-yl)norvaline]
- blocking of MGO-BSA binding to the V domain (V domain of RAGE [3]): can successfully block binding of MGO-BSA to the V domain

Molecule: CC1N=C(N)N(CCCC(N)C(=O)O)C1=O (stereo not drawn) [MG-H3, 5-(2-amino-4-hydro-4-methyl-5-imidazolon-1-yl)norvaline]
- blocking of MGO-BSA binding to the V domain (V domain of RAGE [3]): can successfully block binding of MGO-BSA to the V domain

Molecule: N=C(N)NCCC[C@H](N)C(=O)O [arginine]
- binding to the V domain (V domain of RAGE [4]): did not detect any binding

Molecule: MGO-BSA: methylglyoxal-modified bovine serum albumin, prepared according to the method of Ahmed et al.
- JNK phosphorylation [5]: increase in the level of phosphorylation of JNK; also recorded: increases JNK phosphorylation (p-JNK) relative to that with BSA alone

Molecule: ALT[MG‑H1]EYTG [ALT(MG-H1)EYTG, synthetic MG-H1-containing peptide]
- Kd [6]: 44 ± 6 nM

Molecule: B1
- binding result [7]: binds

Source: publication PMC4038343 (Biochemistry, 2014)
